Sampled rows, rich in hits. Any-hit rate of the full collection: about 1.2%.
Tb hexokinase: T. brucei hexokinase 1 inhibition; recombinant TbHK1, G6PDH-coupled NADH A340; inhibition, % at 10 µM; actives 0.11% (n = 220,000);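 active means inhibition of 50% or more in the single-dose primary screen; inactive means inhibition below 50%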
HSV replic up: HSV replication enhancement; HSV replication augmentation in cells, fold increase; maximum fold increase; actives 0.005% (n = 220,000); AID 1956; in the data active means maximum fold increase above about 1.5; inconclusive means no clear call, values can overlap the other calls; tested in PC3 cells
PERK inh: inhibitors of human PERK kinase; Q9NZJ5; CHO PERK-DD fusion, SEAP luminescence translation reporter; inhibition, % at 5.6 µM; actives 0.17% (n = 220,000); AID 1416;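 active means inhibition above the mean inhibition of all tested compounds plus 3 SD, set separately per screening campaign, cut at about 2.9% in these data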;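 further: PERK kinase domain activated by AP20187 dimerizer at 100 nM; 0% = DMSO with dimerizer and 100% = rapamycin at 8.4 µM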
Autophagy mod: modulators of autophagy | MEF GFP-LC3 puncta imaging; test concentration mostly 10 µM | calls only at 10 µM (by protocol) | actives 0.98% (n = 190,000) | AID 463193;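 active means percentage of spot-positive cells more than 3 SD above its plate mean, without a fluorescence outlier flag or 80% toxicity; inconclusive means no clear call, values can overlap the other calls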;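 further: spot-positive cell cutoff set from DMSO-treated cells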
Dynein transport: blocks dynein driven cargo transport along microtubules | 3617.4 mouse cells, GR-EGFP nuclear translocation imaging; test concentration mostly 20 µM; stimulated with dexamethasone, 1 µM; hits give low values | z-score, hits read low | actives 0.47% (n = 220,000) | AID 1381;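 active means plate z-score of nuclear minus cytoplasmic receptor signal below a set negative limit, without overly bright fluorescence or cell loss, cut at about -3.5 in these data, passing the limit was not always enough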;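 further: z-score of nuclear minus cytoplasmic ring GR-EGFP intensity difference per well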
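Buffer or medium: tet-free, stripped-serum medium; reagent: dexamethasone at 1.0 µM final, 30 min; incubation: 48 h induction, 1 h compound, 30 min dex at 37 °C; measured by: formaldehyde fixation, Hoechst nuclear stain, 10x automated fluorescence imaging; read-out: nuclear-to-cytoplasmic GR-EGFP distribution per well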
HKDC1 inh: inhibitors of human hexokinase HKDC1. Q2TB90. recombinant HKDC1, G6PDH/diaphorase resazurin coupled fluorescence. inhibition, % at 20 µM. actives 0.16% (n = 340,000). AID 493160;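 active means inhibition above about 35% when tested at 20 µM, limit read from the data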;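 further: plate controls were DMSO wells with enzyme for no effect and DMSO wells lacking enzyme for full effect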
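Assay system: recombinant HKDC1 hexokinase; detection: coupled resazurin fluorescence, excitation 525 nm, emission 613 nm; benchmarks: DMSO-plus-enzyme-mix negative control, buffer-substituted positive control; compound dosing: single 20 µM dose; schedule: 90 min at room temperature in dark; also added: glucose plus 1 mM ATP as hexokinase substrates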
Dynein confirm: dynein cargo transport inhibition, confirmation; actives 69% (n = 1,000); calls only at 20 µM; shares compounds with Dynein transport; 3617.4 GR-EGFP nuclear translocation imaging, dexamethasone-induced; AID 463116;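 active means inhibition of receptor movement into the nucleus at or above a set limit in both runs, with normal cell brightness and cell count; inconclusive means limit reached in only one run, brightness and count normal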;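 further: dexamethasone at 1 µM final in well for 30 min; nuclear minus cytoplasmic GR-EGFP mean intensity difference in channel 2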
G6PDH ctr: counter-screen for TbHK1 inhibitors: Leuconostoc G6PDH inhibition. actives 7% (n = 210). inhibition, % at 10 µM. shares compounds with Tb hexokinase. AID 2516. purified G6PDH, NADH absorbance, 1 h;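 active means at least 50% inhibition in the glucose-6-phosphate dehydrogenase coupled counterscreen; inconclusive means no clear call, values can overlap the other calls; inactive means inhibition below 50%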
TbHK1 rescreen: T. brucei hexokinase 1 inhibition, rescreen. shares compounds with Tb hexokinase. recombinant TbHK1, G6PDH-coupled NADH A340 absorbance. inhibition, % at 10 µM. actives 10% (n = 210). AID 2560;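 active means inhibition of at least 50% in both of the two screening runs; inconclusive means at least 50% in one run, below 50% in the other; inactive means inhibition below 50% in both runs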;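 further: 0% and 100% set by the maximum and minimum signal control wells on each plate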
HKDC1 act conf: HKDC1 (human) activation, single-dose confirmed. actives 14% (n = 740). shares compounds with HKDC1 inh. recombinant HKDC1, G6PDH/diaphorase resazurin fluorescence; hits give low values. AID 504708. inhibition, % at 20 µM;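 active means inhibition at or below a set negative limit, negative inhibition meaning the enzyme was activated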
* = called active by the depositor; i = inactive; ? = inconclusive; . = not tested or not shown; + = active, no number.

SMILES	Tb hexokinase	HSV replic up	PERK inh	Autophagy mod	Dynein transport	HKDC1 inh	HKDC1 act conf	others
COC(=O)[C@@H]1[C@@H](C(=O)OC)C2(c3ccccc3-c3ccccc32)N(c2ccc(Cl)cc2)N1C#N	-17	i	0	?	1.3	62*	43
O=c1ccc2cc3ccoc3c(O)c2o1	.	.	.	.	.	3	.
CCCCCc1nc2c(c(=O)c3ccccc3n2C)c(=O)n1C1CCCCCC1	8	i	0	i	-0.66	31	17
Cc1ccc(OP2(=O)Nc3cc(C)c(C)cc3S2)cc1 (stereo unspecified)	.	.	.	.	.	-41	-23
CCOC(=O)N(c1ccccc1)P1(=S)OCC(C)O1 (stereo unspecified)	53*	i	1	i	-0.47	7	.	G6PDH ctr=-12;TbHK1 rescreen=12
Cc1cccc(N2C(=O)NC(=O)/C(=C\c3ccc4c(c3)CCCN4Cc3ccccc3)C2=O)c1	10	i	0	i	-0.65	45*	45
O=c1[nH]c(=O)n(CCC2=CCCCC2)c(O)c1/C=N/Nc1ccccc1	5	i	0	i	0.078	2	.
Nc1cnn(-c2ccccc2)c(=O)c1Cl	.	.	.	.	.	45*	-22
CCOc1ccc(-n2c(O)c(C=NCCN(CC)CC)c(=O)[nH]c2=O)cc1	-7	i	1	i	-1.1	0	.
CC1=CC(=C2C(=O)NC(=O)NC2=O)C=C(C(F)(F)F)N1Cc1ccccc1	3	i	-1	i	-0.22	-7	.
COC(=O)C1=C(c2cc3ccccc3s2)C[C@@H]2CC[C@H]1N2C(=O)N1CCC(C)CC1	.	i	.	.	.	-1	.
N#Cc1cc2c(nc1SCC(=O)Nc1cc(Cl)cc(Cl)c1)C1CCN2CC1	-2	i	0	i	-0.39	-10	.
Cc1ccc(N2C(=O)NC(=O)/C(=C/c3ccoc3)C2=O)cc1	14	.	1	.	-1.2	39*	-3
CCCCOCCCN1C(C)=CC(=C2C(=O)NC(=S)NC2=O)C=C1C	-17	i	1	.	-0.017	-12	.
COC(=O)C[C@]1(C(=O)OC)CN(C#N)N(c2ccc(Cl)cc2)C12c1ccccc1-c1ccccc12	-8	i	-1	i	-4.4*	87*	62
O=C1NC(=O)N(c2ccccc2)C(=O)/C1=C\C=C\c1ccccc1	2	i	0	.	-6*	2	.	Dynein confirm=+
COc1cc2c(cc1OC)-c1c(OC)c(OC)c(OC)c3ccnc(c13)C2=O	-12	i	-1	i	-0.51	50*	57
CN(C)CP(=O)(O)CN(C)C=O	51*	i	0	i	-0.14	-10	.	G6PDH ctr=-6;TbHK1 rescreen=3
C[n+]1ccc(-c2ccncc2)cc1	6	i	-1	i	-0.92	-7	.
CCOC(=O)N(c1ccccc1)P1(=S)OCCO1	14	i	1	i	0.21	-4	.
Cc1ccc(C2(O)CC(C)N(C)CC2C)cc1 (stereo unspecified)	53*	i	2	i	0.23	-7	.	G6PDH ctr=-3;TbHK1 rescreen=0
COc1ccc(N2C(=O)NC(=O)/C(=C\c3ccccc3[N+](=O)[O-])C2=O)cc1	28	i	0	i	0.12	3	.
Cc1nc2ccccc2c(=O)n1/N=C/c1cc(Br)cc(Br)c1O	.	.	.	.	.	-16	.
Cc1cccc(N2C(=O)NC(=O)/C(=C\c3cc(C)n(-c4sc5c(c4C#N)CCCC5)c3C)C2=O)c1C	-4	?	1	i	-0.39	72*	55
c1ccc2c(c1)[nH]c1cnccc12	-6	i	0	i	-0.52	-3	.
SMILES	Tb hexokinase	HSV replic up	PERK inh	Autophagy mod	Dynein transport	HKDC1 inh	HKDC1 act conf	others
CCOC(=O)c1c(-n2c(C)cc(C=C3C(=O)NC(=O)NC3=O)c2C)sc2c1CCCC2	7	.	1	i	-0.24	41*	30
CCCCCc1nc2ccccc2c(=O)n1-c1ccccc1[N+](=O)[O-]	30	i	-1	i	1.1	-7	.
CN1CCc2cc3c(c4c2C1Cc1ccccc1-4)OCO3 (stereo unspecified)	.	.	.	.	.	32	-1
COc1ccc(OC)c(-n2c(O)c(C=NCc3ccc4c(c3)OCO4)c(=O)[nH]c2=O)c1	55*	i	0	i	0.29	0	.	G6PDH ctr=-2;TbHK1 rescreen=5
O=[N+]([O-])c1cc([As](=O)(O)c2ccc(O)c([N+](=O)[O-])c2)ccc1O	-5	i	1	.	0.51	2	.
O=S(=O)(F)c1ccc2nc(-c3cccc(Sc4ccccc4)c3)cc(Cl)c2c1	-2	i	1	.	-0.11	0	.
CN1CCN(Cc2ccc3ccccc3c2)CC1	.	.	.	.	.	-8	.
CCCCC1(CCC)C(=O)NC(=S)NC1=O	.	.	.	.	.	-2	.
CN1CC[C@@H](c2ccc(F)cc2)[C@H](COc2ccc3c(c2)OCO3)C1	.	i	.	.	.	.	.
CN(C)C(=S)SSC(=S)N(C)C	-2	i	1	+	-2.2	-12	.

Screens as filed in PubChem.
